Activity and Kd data for three compounds are collected here from ChEMBL document CHEMBL1145382, “Novel ergopeptides as dual ligands for adenosine and dopamine receptors” (J Med Chem, 2007).

The term Kd denotes the free concentration of one partner at which half of the binding sites on the other are occupied at equilibrium, for simple one-to-one binding. Low values mean a tighter complex, high ones a looser complex.

Molecules are shown by their SMILES. Activity calls are given as the source filed them. No cut-off for these calls is given here.

For test [1], the target named is T1, Adenosine receptor A1 (Homo sapiens) (UniProt P30542).
T1 sequence (whole entry): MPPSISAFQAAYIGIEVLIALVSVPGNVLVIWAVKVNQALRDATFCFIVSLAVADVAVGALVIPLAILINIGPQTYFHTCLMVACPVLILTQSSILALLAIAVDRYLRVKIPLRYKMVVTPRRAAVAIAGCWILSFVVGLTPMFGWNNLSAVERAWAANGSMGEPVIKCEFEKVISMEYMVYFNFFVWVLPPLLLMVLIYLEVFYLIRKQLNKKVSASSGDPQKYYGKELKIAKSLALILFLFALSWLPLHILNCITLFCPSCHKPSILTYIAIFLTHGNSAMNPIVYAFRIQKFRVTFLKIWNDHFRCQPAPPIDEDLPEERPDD
The test is described as follows: Agonist activity at adenosine A1 receptor transfected in mouse L(tk-) cells assessed as decrease in forskolin-induced cAMP levels. It counts as functional, cell-based. The gist of the method: (§1)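 Mouse Ltk- fibroblasts cotransfected with human A1R and D1R, preincubated 5-10 min at 22 °C with 50 µM SCH to block D1R. Then 50 µM zardaverine, 10 µM forskolin, and 50 µM ergopeptide, with or without 20 nM R-PIA or 50 µM DPCPX. 35 min total. cAMP by enzyme immunoassay. Three to six determinations.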
(Changes in cAMP serve as a functional read-out for many G protein-coupled receptors.)

Test [2] concerns the target T2, Adenosine receptor A2a (Homo sapiens, UniProt P29274). The test is described as follows: Displacement of [3H]CGS 21680 from adenosine A2A receptor in lamb striatum membrane at 50 uM after 2 hrs. As to conditions: Ovis aries, target entry is the homologue from another species. Type of test: cell membranes. The gist of the method:
(§2)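 Single-concentration screen at 50 µM ergopeptide on lamb striatal membranes (0.5 mg protein/mL), 22 °C, 50 mM Tris-HCl pH 7.4. Radioligands: [3H]SCH 23390 1.2 nM (D1), [3H]YM 09151-2 0.9 nM (D2), [3H]R-PIA 2.2 nM (A1, with MgCl2 and ADA), [3H]CGS 21680 20.1 nM (A2A, with MgCl2 and ADA). Specific binding displaced, after filtration and scintillation counting.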
A general note: Loss of bound radioactivity is the signal in a displacement assay; it reports binding, not function.

In test [3] the target is D(1A) dopamine receptor (Homo sapiens) (UniProt P21728). The experiment in a line: Antagonist activity at dopamine D1 receptor transfected in mouse L(tk-) cells assessed as inhibition of SKF-induced stimulation of forskolin-induced cAMP levels. It counts as functional, cell-based. The gist of the method:
(§3)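 Mouse Ltk- fibroblasts cotransfected with human A1R and D1R, serum-starved 12-16 h. In HBSS with 50 µM zardaverine, then 50 µM ergopeptide, with or without 20 nM SKF or 50 µM SCH. 35 min total incubation. cAMP by competitive enzyme immunoassay. Three to six determinations, t test.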

In test [4] the target is D(2) dopamine receptor (Homo sapiens) (UniProt P14416). The test is described as follows: Displacement of [3H]YM 09151-2 from dopamine D2 receptor in lamb striatum membrane at 50 uM after 2 hrs. It counts as cell membranes. To be noted: Ovis aries, target entry is the homologue from another species. The gist of the method:
as §2

Test [5] has the same target. The test is described as follows: Agonist activity at dopamine D2 receptor in SH-SY5Y cells assessed as inhibition of forskolin-activated intracellular cAMP production at 50 uM. Type of test: functional, cell-based. The gist of the method:
(§4)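 SH-SY5Y cells expressing human D2LR, preincubated 5-10 min at 22 °C with 5 µM ZM to block A2AR. Then 50 µM zardaverine, 10 µM forskolin, and 50 µM ergopeptide, with or without 150 nM quinpirole or 50 µM raclopride. 35 min total. cAMP by enzyme immunoassay. Three to six determinations, t test.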

Test [6] deals with D(1A) dopamine receptor (Homo sapiens) (UniProt P21728). The experiment in a line: Displacement of [3H]SCH 23390 from dopamine D1 receptor in lamb striatum membrane at 50 uM after 1 hr. It counts as cell membranes. As to conditions: Ovis aries, target entry is the homologue from another species. The gist of the method:
as §2

Test [7] addresses T2, Adenosine receptor A2a. The test is described as follows: Displacement of [3H]CGS 21680 from adenosine A2A receptor in lamb striatum membrane after 2 hrs. It counts as cell membranes, Ovis aries. To be noted: target entry is the homologue from another species. The gist of the method:
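Lamb striatal membranes (0.5 mg protein/mL), 22 °C, 50 mM Tris-HCl pH 7.4, with increasing ergopeptide concentrations. Conditions per receptor: D1 1.2 nM [3H]SCH 23390, 1 mM dopamine nonspecific. D2 0.9 nM [3H]YM 09151-2, 100 µM raclopride nonspecific. A1 2.2 nM [3H]R-PIA, 10 mM MgCl2, 0.2 U/mL ADA, 50 µM R-PIA nonspecific. A2A 20.1 nM [3H]CGS 21680, 10 mM MgCl2, 2 U/mL ADA, 1 mM CGS 21680 nonspecific. Filtration, scintillation counting. KD by nonlinear one- or two-site fit. Three to six determinations.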

For test [8], the target named is T1, Adenosine receptor A1 (Homo sapiens). The test is described as follows: Antagonist activity at adenosine A1 receptor transfected in mouse L(tk-) cells assessed as inhibition of R-PIA-induced decrease in forskolin-induced cAMP levels. Type of test: functional, cell-based. The gist of the method: as §1
For test [9], the target named is D(1A) dopamine receptor (Homo sapiens) (UniProt P21728). The experiment in a line: Agonist activity at dopamine D1 receptor transfected in mouse L(tk-) cells assessed as stimulation of cAMP levels. It counts as functional, cell-based. The gist of the method: as §3
Test [10] has as its target T1, Adenosine receptor A1 (Homo sapiens). The test is described as follows: Displacement of [3H]R-PIA from adenosine A1 receptor in lamb striatum membrane at 50 uM after 1 hr. To be noted: Ovis aries, target entry is the homologue from another species. It counts as cell membranes. The gist of the method: as §2
Test [11] concerns the target T2, Adenosine receptor A2a. The test is described as follows: Agonist activity at adenosine A2A receptor in SH-SY5Y cells assessed as CGS-induced intracellular cAMP production at 50 uM. Type of test: functional, cell-based. The gist of the method:
(§5)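 SH-SY5Y neuroblastoma cells, endogenous A2AR, stably carrying human D2LR. Serum-starved 12-16 h, in HBSS with 50 µM zardaverine for 10 min, then 50 µM ergopeptide, alone or with the A2AR agonist CGS. 35 min total incubation. cAMP by competitive enzyme immunoassay. Three to six determinations, Student's t test.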

Test [12] has as its target T2, Adenosine receptor A2a. The experiment in a line: Antagonist activity at adenosine A2A receptor in SH-SY5Y cells assessed as CGS-induced intracellular cAMP production at 50 uM. It counts as functional, cell-based. The gist of the method:
as §5

Test [13] has as its target D(2) dopamine receptor (Homo sapiens) (UniProt P14416). The test is described as follows: Antagonist activity at dopamine D2 receptor in SH-SY5Y cells assessed as effect on forskolin-activated intracellular cAMP production at 50 uM. Type of test: functional, cell-based. The gist of the method: as §4

T2 sequence (P29274 whole entry): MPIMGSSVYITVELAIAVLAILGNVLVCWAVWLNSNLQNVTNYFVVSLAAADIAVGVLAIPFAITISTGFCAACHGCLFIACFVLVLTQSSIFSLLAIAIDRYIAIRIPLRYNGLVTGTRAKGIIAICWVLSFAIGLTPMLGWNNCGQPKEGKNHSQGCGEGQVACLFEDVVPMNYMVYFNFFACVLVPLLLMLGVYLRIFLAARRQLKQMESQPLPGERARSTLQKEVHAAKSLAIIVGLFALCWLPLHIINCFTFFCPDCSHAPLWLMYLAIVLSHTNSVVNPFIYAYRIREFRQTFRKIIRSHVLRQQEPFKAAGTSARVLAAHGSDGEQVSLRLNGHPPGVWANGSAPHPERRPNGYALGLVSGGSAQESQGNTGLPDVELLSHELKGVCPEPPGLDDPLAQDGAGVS
D(2) dopamine receptor (Homo sapiens), sequence (P14416 whole entry): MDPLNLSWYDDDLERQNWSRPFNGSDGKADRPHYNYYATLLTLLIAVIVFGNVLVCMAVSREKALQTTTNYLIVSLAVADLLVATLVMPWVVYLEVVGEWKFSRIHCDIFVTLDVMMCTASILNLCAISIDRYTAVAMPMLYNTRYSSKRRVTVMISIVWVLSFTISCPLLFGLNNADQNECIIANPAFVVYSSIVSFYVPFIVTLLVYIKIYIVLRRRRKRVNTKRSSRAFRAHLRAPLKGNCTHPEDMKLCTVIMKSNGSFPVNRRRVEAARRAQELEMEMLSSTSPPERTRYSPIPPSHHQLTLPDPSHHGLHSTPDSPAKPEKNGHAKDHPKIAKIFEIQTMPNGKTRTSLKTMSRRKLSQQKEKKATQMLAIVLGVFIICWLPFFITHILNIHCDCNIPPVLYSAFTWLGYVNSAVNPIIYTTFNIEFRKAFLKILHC
D(1A) dopamine receptor (Homo sapiens), sequence (P21728 whole entry): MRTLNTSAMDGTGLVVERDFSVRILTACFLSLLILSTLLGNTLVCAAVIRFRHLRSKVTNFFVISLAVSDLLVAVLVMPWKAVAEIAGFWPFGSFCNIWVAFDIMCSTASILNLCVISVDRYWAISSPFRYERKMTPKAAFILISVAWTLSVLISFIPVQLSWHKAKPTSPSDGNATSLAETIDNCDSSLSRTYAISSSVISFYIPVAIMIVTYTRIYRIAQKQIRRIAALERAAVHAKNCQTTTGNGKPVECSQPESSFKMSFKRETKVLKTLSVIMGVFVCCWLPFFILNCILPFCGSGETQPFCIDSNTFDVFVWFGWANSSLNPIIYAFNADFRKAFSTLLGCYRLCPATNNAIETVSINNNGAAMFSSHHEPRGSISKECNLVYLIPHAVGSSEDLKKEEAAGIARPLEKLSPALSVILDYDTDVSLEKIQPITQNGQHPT

As for `CN1C[C@H](C(=O)N[C@@H](CCC2CCCCC2)C(=O)N[C@@H](Cc2ccc(F)cc2)C(=O)N2CCC[C@H]2C(N)=O)C=C2c3cccc4[nH]cc(c34)C[C@H]21`, the result (in test [1]; in [3]; at Adenosine receptor A2a [11]) was inactive. Also, the Activity (on Adenosine receptor A2a [2]; in [4]; in test [6]; in test [10]) was below 40% each time. Moreover, the outcome in test [5], in [8] and in test [9] was Active. On Adenosine receptor A2a [7], this compound returned a Kd of 33 µM.
Regarding `CC(C)[C@H](NC(=O)[C@@H]1C=C2c3cccc4[nH]cc(c34)C[C@H]2N(C)C1)C(=O)N[C@@H](CCC1CCCCC1)C(=O)N1CCCC(C(N)=O)C1` (some centres undefined), the result (in [1]; in [3]; on Adenosine receptor A2a [11]) was inactive. Also, the Activity (at Adenosine receptor A2a [2]; in test [4]; in test [6]; in test [10]) was below 40% each time. Besides, the result (at Adenosine receptor A2a [12]; in test [13]; in test [8]; in test [9]) was Active. Also, the dissociation constant Kd on Adenosine receptor A2a [7] is 50 µM.
Consider `CC(C)[C@H](NC(=O)[C@@H]1C=C2c3cccc4[nH]cc(c34)C[C@H]2N(C)C1)C(=O)N[C@@H](CCC1CCCCC1)C(=O)N1c2ccccc2C[C@H]1C(N)=O`, for which the outcome (in [1]; in [3]; on Adenosine receptor A2a [11]) was inactive. In addition, the Activity (on Adenosine receptor A2a [2]; in test [4]; in [6]; in [10]) was below 40% throughout. Besides, the result in [13], in test [8] and in test [9] was Active. The dissociation constant (Kd) at Adenosine receptor A2a [7] was found to be 25 µM.
